# Reference: ChEMBL document CHEMBL1136924 (J Med Chem, 2009)
# Active and inactive are the calls of the source.
# Key:
# D(1A) dopamine receptor = D(1A) dopamine receptor (Rattus norvegicus, UniProt P18901); test: Displacement of [3H]SCH-23390 from dopamine D1 receptor in rat striatum
# [1] = biological target: 5-hydroxytryptamine receptor 2A (Rattus norvegicus, UniProt P14842); test: Displacement of [3H]ketanserin from 5HT2A receptor in rat cortex
# [2] = biological target: T1, 5-hydroxytryptamine receptor 3A (Rattus norvegicus, UniProt P35563); test: Displacement of [3H]LY278584 from 5HT3 receptor in rat cortical homogenate
# T1 sequence (P35563 whole entry): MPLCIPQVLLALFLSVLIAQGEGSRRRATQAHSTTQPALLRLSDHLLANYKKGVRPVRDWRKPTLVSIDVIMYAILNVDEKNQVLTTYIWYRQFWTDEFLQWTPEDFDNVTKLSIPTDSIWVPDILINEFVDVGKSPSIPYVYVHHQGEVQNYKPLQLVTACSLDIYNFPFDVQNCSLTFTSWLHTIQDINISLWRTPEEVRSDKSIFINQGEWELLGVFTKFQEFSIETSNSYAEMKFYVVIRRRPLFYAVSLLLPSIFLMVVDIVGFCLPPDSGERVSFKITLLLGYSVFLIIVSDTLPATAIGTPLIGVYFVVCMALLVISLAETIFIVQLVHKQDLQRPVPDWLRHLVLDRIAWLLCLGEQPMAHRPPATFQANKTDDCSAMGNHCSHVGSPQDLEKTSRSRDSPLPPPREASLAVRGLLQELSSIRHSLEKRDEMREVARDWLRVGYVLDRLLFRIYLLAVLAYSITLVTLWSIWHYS
# [3] = biological target: Muscarinic acetylcholine receptor; test: Displacement of [3H]QNB from muscarinic receptor in rat cortex
# [4] = biological target: 5-hydroxytryptamine receptor 4 (Cavia porcellus, UniProt O70528); test: Displacement of [3H]GR-113808 from 5HT4 receptor in guinea pig striatum
# [5] = biological target: T2, 5-hydroxytryptamine receptor 1A (Rattus norvegicus, UniProt P19327); test: Displacement of [3H]8-OHDPAT from 5HT1A receptor in rat hippocampus; type: tissue-based
# T2 sequence (P19327 whole entry): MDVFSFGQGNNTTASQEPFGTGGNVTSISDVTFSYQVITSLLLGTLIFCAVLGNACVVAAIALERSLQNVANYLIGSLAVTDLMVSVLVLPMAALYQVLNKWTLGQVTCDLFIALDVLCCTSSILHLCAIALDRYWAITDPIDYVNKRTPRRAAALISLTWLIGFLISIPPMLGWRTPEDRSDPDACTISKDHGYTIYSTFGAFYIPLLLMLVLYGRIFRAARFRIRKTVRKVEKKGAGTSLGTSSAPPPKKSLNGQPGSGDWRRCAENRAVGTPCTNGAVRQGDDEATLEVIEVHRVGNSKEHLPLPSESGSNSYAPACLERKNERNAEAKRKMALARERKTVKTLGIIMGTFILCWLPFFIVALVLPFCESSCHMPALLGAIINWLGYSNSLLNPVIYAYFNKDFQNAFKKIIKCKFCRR
# D(2) dopamine receptor = D(2) dopamine receptor (Rattus norvegicus, UniProt P61169); test: Displacement of [3H]spiperone from dopamine D2 receptor in rat striatum
# [6] = biological target: T1, 5-hydroxytryptamine receptor 3A; test: Displacement of [3H]zacopride from 5HT3 receptor in rat cortex
# Rattus norvegicus = test: Antagonist activity at 5HT3 receptor in iv dosed urethane-anesthetized Sprague-Dawley rat assessed as inhibition of 1-phenylbiguanide-induced bradycardia administered 5 mins before 1-phenylbiguanide challenge measured after 5 to 30 mins post-treatment by von Bezold-Jarisch reflex test; type: functional; details: for ED50: read-out: ID50 (the source's name)
# [7] = biological target: T3, 5-hydroxytryptamine receptor 3A (Cavia porcellus) (UniProt O70212); test: Agonist activity at 5HT3 receptor in guinea pig thoracic aorta assessed as positive contractility potency at 100 uM; type: functional, tissue-based
# T3 sequence (whole entry): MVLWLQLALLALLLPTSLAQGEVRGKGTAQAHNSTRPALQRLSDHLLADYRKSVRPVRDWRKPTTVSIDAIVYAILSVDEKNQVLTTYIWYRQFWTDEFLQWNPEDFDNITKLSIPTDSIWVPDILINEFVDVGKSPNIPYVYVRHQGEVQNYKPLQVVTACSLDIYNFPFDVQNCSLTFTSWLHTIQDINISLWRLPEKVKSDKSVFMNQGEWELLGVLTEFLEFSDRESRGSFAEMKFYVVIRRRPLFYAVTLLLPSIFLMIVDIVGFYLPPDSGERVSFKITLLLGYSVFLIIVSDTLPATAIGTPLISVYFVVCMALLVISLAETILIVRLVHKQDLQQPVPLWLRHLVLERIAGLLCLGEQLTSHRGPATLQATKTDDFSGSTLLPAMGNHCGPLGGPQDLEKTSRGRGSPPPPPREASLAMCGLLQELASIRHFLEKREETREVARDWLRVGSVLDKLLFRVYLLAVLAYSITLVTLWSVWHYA
# Procedure, shortened: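 Guinea pig aortic helicoidal strips in PSS at 35 °C, aerated, under 1 g resting force, washed every 20 min for 1 h. Compounds added cumulatively 0.1-100 µM (DMSO vehicle); isometric contraction recorded.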
# [8] = biological target: T3, 5-hydroxytryptamine receptor 3A (Cavia porcellus); test: Intrinsic activity at 5HT3 receptor in spontaneously beating guinea pig right atrium assessed as positive chronotropic potency relative to serotonin; details: Cardiac atrium
# Procedure, shortened: (§1)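 Guinea pig left and right atria were hung in a 15 mL bath of PSS (pH 7.4, 95% O2-5% CO2, 35 °C) with ketanserin 1 µM. The right atrium beat spontaneously; the left was paced at 1 Hz. Cumulative doses (0.1-100 µM; DMSO ≤0.3%) were added after 45-60 min stabilization. Rate or isometric force was recorded. EC50 came from Probit analysis, n≥4. Intrinsic activity was taken relative to 5-HT.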
# [9] = biological target: T3, 5-hydroxytryptamine receptor 3A (Cavia porcellus); test: Agonist activity at 5HT3 receptor in voltage-stimulated guinea pig left atrium assessed as positive inotropic potency at 100 uM; type: functional, tissue-based; details: Cardiac atrium; procedure, shortened: as §1
# [10] = biological target: T3, 5-hydroxytryptamine receptor 3A (Cavia porcellus); test: Agonist activity at 5HT3 receptor in spontaneously beating guinea pig right atrium assessed as positive chronotropic potency; type: functional, tissue-based; details: Cardiac atrium
# Procedure, shortened: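 Isolated guinea pig atria in PSS (Tyrode) with ketanserin 1 µM, 95% O2-5% CO2, pH 7.4, 35 °C. Right atrium beating spontaneously (rate); left atrium paced 1 Hz, 0.6-0.8 ms pulses near 50% threshold (force). Isometric recording after 45-60 min stabilization.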
# Chain of 5-hydroxytryptamine receptor 4 (O70528 whole entry): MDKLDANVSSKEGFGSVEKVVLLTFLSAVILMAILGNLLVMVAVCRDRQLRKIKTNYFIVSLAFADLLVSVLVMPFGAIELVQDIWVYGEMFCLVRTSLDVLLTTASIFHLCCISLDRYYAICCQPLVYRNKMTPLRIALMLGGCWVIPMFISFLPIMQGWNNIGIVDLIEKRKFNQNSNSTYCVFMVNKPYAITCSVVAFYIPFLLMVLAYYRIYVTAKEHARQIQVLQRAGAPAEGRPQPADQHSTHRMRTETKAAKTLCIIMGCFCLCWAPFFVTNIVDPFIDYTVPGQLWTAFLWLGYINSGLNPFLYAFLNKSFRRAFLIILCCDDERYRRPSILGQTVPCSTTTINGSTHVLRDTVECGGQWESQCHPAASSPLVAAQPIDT
# Chain of 5-hydroxytryptamine receptor 2A (P14842 whole entry): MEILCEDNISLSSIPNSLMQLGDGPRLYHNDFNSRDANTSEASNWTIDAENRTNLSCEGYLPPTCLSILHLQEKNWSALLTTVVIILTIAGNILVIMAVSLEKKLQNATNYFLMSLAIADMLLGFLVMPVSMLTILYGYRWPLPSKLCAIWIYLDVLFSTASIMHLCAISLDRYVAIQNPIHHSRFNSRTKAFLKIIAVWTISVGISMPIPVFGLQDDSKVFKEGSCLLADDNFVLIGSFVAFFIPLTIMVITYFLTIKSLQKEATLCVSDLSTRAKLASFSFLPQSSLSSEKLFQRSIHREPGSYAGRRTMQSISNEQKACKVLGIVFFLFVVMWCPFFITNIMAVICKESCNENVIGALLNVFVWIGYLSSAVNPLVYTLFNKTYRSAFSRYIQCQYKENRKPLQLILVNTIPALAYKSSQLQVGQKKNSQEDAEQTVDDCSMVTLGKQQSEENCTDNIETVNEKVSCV
# Chain of D(2) dopamine receptor (P61169 whole entry): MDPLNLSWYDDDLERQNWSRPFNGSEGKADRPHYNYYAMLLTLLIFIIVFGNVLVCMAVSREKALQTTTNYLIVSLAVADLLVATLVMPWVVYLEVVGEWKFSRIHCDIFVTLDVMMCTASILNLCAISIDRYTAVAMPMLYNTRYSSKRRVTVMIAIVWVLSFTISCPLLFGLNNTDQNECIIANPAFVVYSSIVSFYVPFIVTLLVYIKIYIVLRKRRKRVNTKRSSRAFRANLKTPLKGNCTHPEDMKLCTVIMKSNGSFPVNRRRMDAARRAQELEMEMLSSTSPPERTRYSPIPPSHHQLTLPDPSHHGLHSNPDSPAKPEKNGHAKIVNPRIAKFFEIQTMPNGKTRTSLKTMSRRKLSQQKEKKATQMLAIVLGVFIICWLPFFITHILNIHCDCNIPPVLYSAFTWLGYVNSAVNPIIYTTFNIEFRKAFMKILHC
# Chain of D(1A) dopamine receptor (P18901 whole entry): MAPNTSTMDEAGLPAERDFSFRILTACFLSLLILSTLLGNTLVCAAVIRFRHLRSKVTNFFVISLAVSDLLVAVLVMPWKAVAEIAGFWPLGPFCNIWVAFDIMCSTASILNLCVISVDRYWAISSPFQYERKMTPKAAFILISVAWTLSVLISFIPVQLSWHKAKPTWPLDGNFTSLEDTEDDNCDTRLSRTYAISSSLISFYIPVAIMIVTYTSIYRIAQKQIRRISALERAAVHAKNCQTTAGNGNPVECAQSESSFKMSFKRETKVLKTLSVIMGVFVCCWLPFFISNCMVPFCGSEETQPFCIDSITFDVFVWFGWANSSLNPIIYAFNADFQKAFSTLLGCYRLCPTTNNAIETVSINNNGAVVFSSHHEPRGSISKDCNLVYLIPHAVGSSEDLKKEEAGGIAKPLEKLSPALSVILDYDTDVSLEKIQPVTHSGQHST
structure (smiles),measurement,setting,value
O=C(O)CN1CCN(c2ccc3ccccc3n2)CC1,Ki,D(1A) dopamine receptor,> 10000 nM
same,Ki,[1],> 10000 nM
same,Ki,[2],11.2 nM
same,Ki,[3],> 10000 nM
same,Ki,[4],5750 nM
same,Ki,[5],> 10000 nM
same,Ki,D(2) dopamine receptor,919 nM
Fc1ccc2c(c1)nc(N1CCN(Cc3nnn[nH]3)CC1)c1cccn12,Ki,[2],65 nM
CN1CCN(c2nc3cc(O)ccc3n3cccc23)CC1,Ki,[6],0.7 nM
O=C(CN1CCN(c2nc3cc(F)ccc3n3cccc23)CC1)NO,ED50,Rattus norvegicus,0.05 mg/kg
same,Ki,[2],2.2 nM
O=c1[nH]nc(CN2CCN(c3nc4cc(F)ccc4n4cccc34)CC2)[nH]1,Ki,[2],17 nM
CN1CCN(c2nc3cc(F)ccc3n3cccc23)CC1,pD2,[7],inactive
same,Ki,[1],124 nM
same,ID50,Rattus norvegicus,Dose-dependent effect
same,ED50,Rattus norvegicus,0.6 mg/kg
same,Intrinsic activity,[8],0.6
same,Ki,[2],0.8 nM
same,pD2,[9],inactive
same,Ki,[4],> 10000 nM
same,Ki,[5],138 nM
same,pD2,[10],6.79
c1ccc2nc(N3CCNCC3)ccc2c1 [QUIPAZINE],Ki,[2],0.96 nM
same,Ki,[4],> 10000 nM
O=c1[nH]nc(CN2CCN(c3nc4cc(F)ccc4n4cccc34)CC2)o1,Ki,[2],127 nM
Cc1cccc2nc(N3CCN(C(CO)c4ccccc4)CC3)c3cccn3c12 (stereo unspecified),Ki,[2],79 nM
